# Compound activity as filed in PubChem.
# TAAR1 antagonist: human TAAR1 antagonists, primary screen, Fluo-8 calcium fluorescence, CHO RD-HGA16 cells | inhibition, % at 3 µM | 360,000 tested, 1.5% active | AID 624466, 2012 | antagonist;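 active = inhibition above a per-plate cutoff, the mean inhibition of test compounds on that plate plus 3 SD, cut at about 49% in these data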;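 note: 0% = DMSO plus EC80 beta-PEA response and 100% = DMSO alone without agonist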
#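 Material: RD-HGA16 CHO cells with stable hTAAR1 and Gα16; Dosing: single nominal final test compound concentration of 3 µM; Schedule: seeding 17-24 h prior, 75-min 37 °C, 30-min RT dye loading; Detection: kinetic Fluo-8 calcium fluorescence measurement; Measure: % inhibition from peak post-agonist over basal fluorescence ratio; Benchmarks: vehicle and agonist controls.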
# CHO parental Ca: ATP-evoked calcium signal inhibitors, parental CHO, primary screen, counter-screen for OX1R antagonist project, cell-based, fluorescence, Fluo-8 calcium dye; parental CHO-K1, ATP-induced calcium, Fluo-8 fluorescence; inhibition, % at 5.6 µM; 330,000 tested, 0.63% active;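 active = inhibition above that plate's mean sample inhibition plus 3 SD, cut at about 26% in these data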;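 note: 0% = ATP-challenged DMSO wells and 100% = DMSO wells without ATP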
#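 Measured by: calcium-sensitive Fluo-8 fluorescence / Test system: CHO parental line / Controls: ATP-challenged DMSO wells low, unchallenged DMSO wells high / Measure: % inhibition / Compound: single nominal dose of 5.6 µM per compound / Replicates: single well per compound, no replicates / Reagent: ATP as calcium-mobilizing challenge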
# OX1R antag-1: OX1R (HCRTR1) antagonists, primary screen, fluorescence, CHO/OX1R cells, Fluo-8 calcium, orexin A. Fluo-8 calcium fluorescence. Orexin/Hypocretin receptor type 1 (Homo sapiens), O43613. 330,000 tested, 0.43% active. AID 434989, 2010. inhibition, % at 5 µM;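 active = inhibition above its plate's threshold, mean inhibition of all tested compounds on the plate plus 3 SD, cut at about 37% in these data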;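 note: 0% = orexin A challenge wells and 100% = SB-334867-A antagonist wells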
# Target sequence (O43613 whole entry, looked up): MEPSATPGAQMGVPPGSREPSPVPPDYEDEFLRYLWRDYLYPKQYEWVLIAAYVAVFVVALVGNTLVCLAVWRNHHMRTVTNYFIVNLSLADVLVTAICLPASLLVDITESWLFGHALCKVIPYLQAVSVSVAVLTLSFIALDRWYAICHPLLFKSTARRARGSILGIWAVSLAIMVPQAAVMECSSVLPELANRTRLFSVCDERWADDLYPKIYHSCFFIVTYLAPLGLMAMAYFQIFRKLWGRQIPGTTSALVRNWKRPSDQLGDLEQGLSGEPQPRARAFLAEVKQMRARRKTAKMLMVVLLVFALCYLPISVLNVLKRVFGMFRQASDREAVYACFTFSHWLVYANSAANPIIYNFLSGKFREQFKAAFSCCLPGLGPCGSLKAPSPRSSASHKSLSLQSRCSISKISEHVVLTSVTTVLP
# TAAR1 ag: human TAAR1 agonists, primary screen, Fluo-8 calcium fluorescence, CHO RD-HGA16 cells; activation, % at 3 µM; vehicle wells 0%, saturating PEA agonist 100%; 360,000 tested, 0.99% active;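 active = activation above the mean activation of all test compounds in the run plus 3 SD, cut at about 38% in these data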
#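 System: CHO-derived RD-HGA16 cells with stable Gα16 and human TAAR1 / Times: 17-24 h plating, Fluo-8 75 min 37 °C, 30 min RT / Technique: calcium-sensitive Fluo-8 signal, excitation 470-495, emission 515-575 nm / Measure: % activation relative to PEA EC100 response / Benchmarks: DMSO and PEA EC100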
# OX1R antag-2: antagonists of human orexin 1 receptor (OX1R); Orexin/Hypocretin receptor type 1 (Homo sapiens), O43613; inhibition, % at 6.6 µM; OX1R-expressing cells, FRET antagonist read-out; 330,000 tested, 1.8% active; in the data active = inhibition mostly above about 38%, no sharp cut-off; inactive = mostly below about 40%;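 note: 0% = agonist challenge alone and 100% = reference antagonist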
# nonsel antag count: nonselective antagonists in TAAR1 counter-screen cells, counter-screen for hTAAR1 antagonist project, cell-based, fluorescence, calcium | shares compounds with TAAR1 antagonist | 2,400 tested, 77% active | counterscreen cell line, antagonist mode | inhibition, % at 3 µM | AID 651780, 2012; in the data active = inhibition above about 22%;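 note: CHO-Ga16 host cells stimulated with ATP at an EC80 level; 0% = agonist EC80 plus vehicle and 100% = vehicle without agonist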
# TAAR1 antag conf: human TAAR1 antagonists, retest of hits, confirmation, cell-based, fluorescence | TAAR1-expressing cells, fluorescence antagonist read-out | shares compounds with TAAR1 antagonist | AID 651785, 2012 | 2,400 tested, 40% active | inhibition, % at 3 µM; in the data active = inhibition above about 49%;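 note: CHO-Ga16 host cells challenged with agonist PEA near its EC80; 0% = agonist at EC80 plus vehicle and 100% = vehicle with no agonist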
# Ga16 ag counter: calcium activation in Ga16-expressing cells, counter-screen for TAAR1 antagonist project, cell-based, fluorescence; 2,400 tested, 18% active; agonist counterscreen; AID 651953, 2012; activation, % at 3 µM; shares compounds with TAAR1 antagonist; in the data active = activation above about 12%;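 note: 0% = vehicle wells and 100% = saturating stimulus response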
# TAAR1 ag counter: TAAR1 activation by candidate antagonists – cell-based, fluorescence, counter-screen for TAAR1 antagonist project; AID 651955, 2012; hTAAR1 cell line, agonist mode; activation, % at 3 µM; 2,400 tested, 2% active; shares compounds with TAAR1 antagonist; in the data active = activation above about 37%;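 note: CHO cells stably expressing TAAR1 with calcium dye readout; 0% = DMSO vehicle and 100% = full agonist response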
# Active calls of the source: *; / = no result given. The list is not random: actives were taken first. Their share in the collection is about 4%.
SMILES,TAAR1 antagonist,CHO parental Ca,OX1R antag-1,TAAR1 ag,OX1R antag-2,nonsel antag count,TAAR1 antag conf,Ga16 ag counter,TAAR1 ag counter
COc1ccc(CCNC(=O)c2ccc(-c3cccc([N+](=O)[O-])c3)o2)cc1OC,60*,-6,-27,25,21,28*,46,15*,14
CCN(C(=O)CCS(=O)(=O)c1cccc2nonc12)c1ccc(F)cc1,2,-4,-4,0,46,/,/,/,/
Cc1nn(-c2ccccn2)c2nc(-c3cccs3)cc(C(=O)NCc3ccco3)c12,60*,-33,-28,14,26,32*,49*,5,4
C[C@H](CO)N1C[C@H](C)[C@@H](CN(C)S(=O)(=O)c2cccs2)Oc2ccc(NC(=O)Cn3cnnn3)cc2C1=O,-6,-5,-15,1,1,/,/,/,/
O=C(Nc1cccc(S(=O)(=O)N2CCCCCC2)c1)c1ccc(Cl)nc1,54*,-13,-23,9,12,27*,37,8,7
Cc1cc(C(=O)N2CCC2(C)C(=O)NS(=O)(=O)c2cccc(Cl)c2)nn1C (stereo not given),-21,/,/,2,/,/,/,/,/
COc1cc(-c2cc(C(=O)Nc3ccc(N4CCOCC4)cc3)c3ccccc3n2)cc(OC)c1OC,72*,0,-9,13,5,32*,51*,7,6
Cc1nc(NCc2ccco2)c2cn[nH]c2n1,8,/,/,0,/,/,/,/,/
COc1ccccc1NC(=O)C(C)OC(=O)C(C)SCC(=O)Nc1ccc(C)cc1 (stereo not given),-15,/,/,1,/,/,/,/,/
O=C(Nc1ccccc1)c1nc[nH]c1C(=O)NCCCCCCNC(=O)c1[nH]cnc1C(=O)Nc1ccccc1,2,-7,-33,5,6,/,/,/,/
Cc1cccc(C(=O)Oc2ccc(/C=N/NC(=O)c3ccccc3O)cc2)c1,68*,14,-9,7,18,49*,58*,8,4
CCCCN(Cc1nc2ccccc2c(=O)[nH]1)C(=O)COc1ccc(F)cc1Cl,-19,-10,-7,2,3,/,/,/,/
O=c1c2sc(-c3ccccc3)cc2nc2n1CCCCC2,-12,-22,-28,3,6,/,/,/,/
Cc1ccc(C(C)(O)CS(=O)(=O)Cc2ccccc2Cl)cc1 (stereo not given),-8,-24,-36,0,3,/,/,/,/
COc1ccccc1-c1cc(NC(C)=O)c2ncc(-c3cccc(C(F)(F)F)c3)n2c1,59*,/,/,1,/,32*,51*,6,20
COc1ccc(OC)c(S(=O)(=O)NCC2CCN(C(=O)C(=O)c3cccs3)CC2)c1,-5,/,/,1,/,/,/,/,/
O=C1c2ccccc2C(c2nnnn2Cc2ccccc2)N1CCc1ccc(O)cc1 (stereo not given),67*,/,/,14,/,28*,53*,9,12
COc1ccc(-c2nnc(NC(=O)c3ccco3)s2)cc1,-17,10,3,3,28,/,/,/,/
COC(=O)c1cccc(N2C(=O)C[C@](Sc3ccc(C)cc3)(C(=O)OC)[C@H]2c2ccccc2)c1,82*,/,/,7,/,32*,55*,5,2
COc1cc(OC)nc(Nc2nc(C(N)Cc3ccccc3)cs2)n1 (stereo not given),-7,/,/,18,/,/,/,/,/
Cc1ccccc1OCC(=O)Nc1ccccc1C(=O)NC1CC1,57*,-21,-29,10,33,24*,40,6,2
CC(N)c1csc(Nc2cc(Oc3ccccc3)ncn2)n1 (stereo not given),-3,/,/,6,/,/,/,/,/
O=C(Nc1sc2c(c1C(=O)NCCO)CCCC2)c1ccco1,5,-1,-3,-2,11,/,/,/,/
FC(F)(F)c1cc(-c2ccccc2)nc2ncnn12,8,-10,-5,0,17,/,/,/,/
COc1ccc(S(=O)(=O)N2CCCc3nc(-c4ccc(Br)cc4)ccc32)cc1,-11,/,/,1,/,/,/,/,/
SMILES,TAAR1 antagonist,CHO parental Ca,OX1R antag-1,TAAR1 ag,OX1R antag-2,nonsel antag count,TAAR1 antag conf,Ga16 ag counter,TAAR1 ag counter
COC(=O)c1cc(NC(=O)COC(=O)C2COc3ccccc3O2)cc(C(=O)OC)c1 (stereo not given),72*,5,5,9,6,26*,42,8,4
COc1ccc(S(=O)(=O)N2CCOCC2)cc1NC(=O)C1COc2ccccc2O1 (stereo not given),59*,-6,-9,11,23,26*,38,6,4
Cc1ccc(C2c3[nH]c4ccccc4c3C[C@H]3C(=O)N(c4ccccc4C(=O)NCCCN4CCOCC4)C(=O)N23)cc1 (stereo not given in full),53*,-16,-26,10,4,26*,32,5,5
CN(C(=O)CN1C(=O)S/C(=C\c2ccc(F)cc2)C1=O)C1CCS(=O)(=O)C1 (stereo not given),-11,-5,-9,2,28,/,/,/,/
CC(=O)N1CCN(c2ccc(NC(=O)c3ccc(C(C)(C)C)cc3)cc2)CC1,62*,-2,6,27,0,29*,46,9,10
O=C(CCC(=O)c1cccs1)NCCc1ccc(F)cc1,66*,-11,-14,32,10,9,80*,1,54*
O=C(Cn1cc(C(=O)C(=O)N2CCOCC2)c2ccccc21)Nc1cccc(C(F)(F)F)c1,6,/,/,6,/,/,/,/,/
CCCCN1CCCCC1(C)C(=O)NCc1cccs1 (stereo not given),7,/,/,0,/,/,/,/,/
CC(=O)Nc1cccc(C(=O)N2CCC(n3nccc3NC(=O)CC(C)C)CC2)c1,-5,15,3,0,3,/,/,/,/
C=CC[C@H](CC(=O)N[C@H](CO)Cc1ccccc1)C(=O)N[C@@H](COC(=O)[C@@H](CC=C)CC(=O)OC(C)(C)C)Cc1c[nH]c2ccccc12,63*,-11,12,23,0,30*,37,4,4
